Results published in ChEMBL document CHEMBL2321737, “Selective inhibition of glycosyltransferases by bivalent imidazolium salts” (Bioorg Med Chem, 2013).
Several values for one entry are separate records, joined by “and”; a condition that tells them apart may be missing. Equal values may be shown once. Activity calls are given as the source filed them. No cut-off for these calls is given here.

Legend:
Homo sapiens [1] = species: Homo sapiens; experiment: Inhibition of human C2GnT2 using Galbeta3GalNAcalpha-Bn as substrate at 0.5 mM after 1 hr in presence of phosphatidylcholine
[2] = molecular target: Beta-1,3-galactosyltransferase 5 (Homo sapiens) (UniProt Q9Y2C3); experiment: Inhibition of human recombinant soluble His-tagged beta3-GalT5 expressed in insect cells using GlcNAcbeta-Bn as substrate at 0.5 mM after 1 hr in presence of triton X-100
[3] = molecular target: T1, Alpha-1,6-mannosyl-glycoprotein 2-beta-N-acetylglucosaminyltransferase (Homo sapiens) (UniProt Q10469); experiment: Inhibition of human GNT2 […] using GnMan3-octyl as substrate at 0.5 mM after 1 hr in presence of phosphatidylcholine
T1 sequence (whole entry): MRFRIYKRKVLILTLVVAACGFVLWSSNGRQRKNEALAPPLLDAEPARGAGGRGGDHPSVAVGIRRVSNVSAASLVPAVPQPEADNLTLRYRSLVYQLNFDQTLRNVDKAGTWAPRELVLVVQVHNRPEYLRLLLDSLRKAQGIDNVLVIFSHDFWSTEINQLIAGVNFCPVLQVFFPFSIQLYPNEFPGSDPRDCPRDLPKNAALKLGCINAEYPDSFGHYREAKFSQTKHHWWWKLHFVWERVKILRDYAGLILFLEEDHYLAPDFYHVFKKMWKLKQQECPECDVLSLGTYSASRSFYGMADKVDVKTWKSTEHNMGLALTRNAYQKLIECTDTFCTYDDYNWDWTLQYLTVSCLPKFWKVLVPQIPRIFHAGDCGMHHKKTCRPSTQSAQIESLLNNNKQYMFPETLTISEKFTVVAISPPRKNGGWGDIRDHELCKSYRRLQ

[4] = molecular target: T2, Beta-1,4-galactosyltransferase 1 (Bos taurus) (UniProt P08037); experiment: Inhibition of bovine milk beta4-GalT1 using GlcNAcbeta-Bn as substrate at 0.5 mM after 1 hr relative to control
T2 sequence (whole entry): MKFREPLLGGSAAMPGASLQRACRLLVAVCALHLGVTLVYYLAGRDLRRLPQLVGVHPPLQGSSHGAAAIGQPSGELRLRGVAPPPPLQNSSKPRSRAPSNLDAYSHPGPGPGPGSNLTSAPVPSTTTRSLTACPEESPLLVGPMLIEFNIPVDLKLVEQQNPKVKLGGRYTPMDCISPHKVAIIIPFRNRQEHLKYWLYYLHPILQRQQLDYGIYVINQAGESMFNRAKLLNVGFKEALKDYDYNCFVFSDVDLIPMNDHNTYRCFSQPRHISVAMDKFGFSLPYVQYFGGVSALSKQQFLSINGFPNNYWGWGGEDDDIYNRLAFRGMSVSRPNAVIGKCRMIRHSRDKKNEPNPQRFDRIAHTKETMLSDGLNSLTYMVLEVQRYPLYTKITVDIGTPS
Method in brief: (§1)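 Single point at 0.5 mM bis-imidazolium salt, 10% ethanol. Acceptor 0.5 mM GlcNAcβ-Bn, donor 0.5 mM UDP-Gal. […] Enzyme: 0.34 µg His-tagged human β4-GalT1 from BL21, or bovine milk β4-GalT1. Mean ± SD of replicates.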

Homo sapiens [5] = species: Homo sapiens; experiment: Inhibition of human C2GnT2 using GlcNAcbeta3GalNAcalpha-pnp as substrate at 0.5 mM after 1 hr in presence of phosphatidylcholine
[6] = molecular target: Glycoprotein-N-acetylgalactosamine 3-beta-galactosyltransferase 1 (Homo sapiens) (UniProt Q9NS00); experiment: Inhibition of human C1GalT Gal-transferase using GalNAcalpha-Bn as substrate at 0.5 mM after 1 hr in presence of phosphatidylcholine
Sequence of Glycoprotein-N-acetylgalactosamine 3-beta-galactosyltransferase 1 (Homo sapiens) (Q9NS00 whole entry): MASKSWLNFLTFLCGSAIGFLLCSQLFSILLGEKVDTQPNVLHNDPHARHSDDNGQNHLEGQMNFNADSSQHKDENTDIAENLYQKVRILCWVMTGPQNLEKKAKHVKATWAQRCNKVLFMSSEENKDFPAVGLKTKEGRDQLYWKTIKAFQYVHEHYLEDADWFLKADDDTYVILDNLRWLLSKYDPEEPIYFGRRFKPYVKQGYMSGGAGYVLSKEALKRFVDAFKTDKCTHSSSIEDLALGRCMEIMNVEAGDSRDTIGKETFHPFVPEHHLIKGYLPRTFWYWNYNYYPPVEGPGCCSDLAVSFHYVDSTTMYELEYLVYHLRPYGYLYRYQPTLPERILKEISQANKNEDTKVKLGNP

[7] = molecular target: Beta-1,3-galactosyltransferase 5 (Homo sapiens) (UniProt Q9Y2C3); experiment: Inhibition of human recombinant soluble His-tagged beta3-GalT5 expressed in insect cells using GlcNAcbeta-Bn as substrate at 0.5 mM after 1 hr in presence of phosphatidylcholine
[8] = molecular target: T3, Beta-1,3-galactosyl-O-glycosyl-glycoprotein beta-1,6-N-acetylglucosaminyltransferase (Homo sapiens) (UniProt Q02742); experiment: Inhibition of human C2GnT1 using Galbeta3GalNAcalpha-Bn as substrate at 0.5 mM after 1 hr in presence of phosphatidylcholine
T3 sequence (whole entry): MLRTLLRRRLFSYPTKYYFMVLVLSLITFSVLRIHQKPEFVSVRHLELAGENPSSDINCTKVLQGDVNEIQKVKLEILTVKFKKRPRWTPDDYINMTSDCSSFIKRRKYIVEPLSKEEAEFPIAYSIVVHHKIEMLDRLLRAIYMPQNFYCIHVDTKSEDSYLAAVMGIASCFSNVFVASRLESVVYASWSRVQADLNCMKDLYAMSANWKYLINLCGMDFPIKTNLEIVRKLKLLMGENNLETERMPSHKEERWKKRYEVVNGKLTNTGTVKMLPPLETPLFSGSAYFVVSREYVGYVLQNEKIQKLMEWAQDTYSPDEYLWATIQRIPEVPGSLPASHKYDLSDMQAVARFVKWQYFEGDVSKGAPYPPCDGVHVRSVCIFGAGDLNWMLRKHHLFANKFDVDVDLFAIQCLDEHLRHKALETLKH

[9] = molecular target: T4, Acetylgalactosaminyl-O-glycosyl-glycoprotein beta-1,3-N-acetylglucosaminyltransferase (Homo sapiens) (UniProt Q6ZMB0); experiment: Inhibition of human B3GnT6 using GalNAcalpha-Bn as substrate at 0.5 mM after 1 hr in presence of phosphatidylcholine
T4 sequence (whole entry): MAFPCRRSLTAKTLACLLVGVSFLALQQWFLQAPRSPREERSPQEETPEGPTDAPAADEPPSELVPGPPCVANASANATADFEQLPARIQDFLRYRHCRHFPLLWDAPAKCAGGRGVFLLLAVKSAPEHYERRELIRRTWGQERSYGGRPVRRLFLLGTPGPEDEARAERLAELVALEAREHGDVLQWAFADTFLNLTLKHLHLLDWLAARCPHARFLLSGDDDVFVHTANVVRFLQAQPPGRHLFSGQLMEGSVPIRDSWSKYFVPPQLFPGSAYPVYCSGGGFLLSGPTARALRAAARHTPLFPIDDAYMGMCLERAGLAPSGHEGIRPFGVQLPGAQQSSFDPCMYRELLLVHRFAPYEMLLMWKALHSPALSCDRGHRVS

[10] = Inhibition of human GNT1 using Man3-octyl as substrate at 0.5 mM after 1 hr in presence of phosphatidylcholine
[11] = molecular target: T5, Beta-1,4-galactosyltransferase 1 (Homo sapiens) (UniProt P15291); experiment: Inhibition of human recombinant soluble His-tagged beta4-GalT1 expressed in Escherichia coli BL21 using GlcNAcbeta-Bn as substrate at 0.5 mM after 1 hr relative to control; method in brief: as §1
T5 sequence (whole entry): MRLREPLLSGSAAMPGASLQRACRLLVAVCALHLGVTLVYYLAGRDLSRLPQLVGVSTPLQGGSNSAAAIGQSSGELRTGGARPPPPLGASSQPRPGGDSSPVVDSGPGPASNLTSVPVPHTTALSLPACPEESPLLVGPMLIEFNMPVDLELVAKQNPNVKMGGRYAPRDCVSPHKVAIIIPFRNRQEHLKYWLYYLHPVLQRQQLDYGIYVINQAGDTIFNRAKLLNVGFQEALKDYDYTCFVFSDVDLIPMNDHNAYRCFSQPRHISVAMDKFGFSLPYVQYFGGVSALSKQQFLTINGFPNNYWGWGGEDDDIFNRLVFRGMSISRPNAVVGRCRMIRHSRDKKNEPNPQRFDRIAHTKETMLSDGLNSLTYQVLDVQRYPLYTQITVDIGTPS

[12] = molecular target: T6, Beta-1,3-galactosyltransferase 5 (Homo sapiens) (UniProt Q9Y2C3); experiment: Inhibition of human recombinant soluble His-tagged beta3-GalT5 expressed in insect cells using GlcNAcbeta-Bn as substrate at 0.5 mM after 1 hr relative to control
T6 sequence (whole entry): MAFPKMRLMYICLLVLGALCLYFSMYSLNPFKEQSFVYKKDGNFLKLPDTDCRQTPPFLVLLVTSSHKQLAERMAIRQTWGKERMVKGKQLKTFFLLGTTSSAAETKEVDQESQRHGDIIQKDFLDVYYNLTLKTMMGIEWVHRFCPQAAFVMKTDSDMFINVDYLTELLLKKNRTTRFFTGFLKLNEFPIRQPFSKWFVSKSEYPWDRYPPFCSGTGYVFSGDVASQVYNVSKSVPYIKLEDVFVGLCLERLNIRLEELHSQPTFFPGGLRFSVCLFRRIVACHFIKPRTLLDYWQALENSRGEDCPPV
Method in brief: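 Soluble His-tagged human β3-GalT5 expressed in insect cells and purified, 0.37 µg. Acceptor 0.5 mM GlcNAcβ-Bn, donor 0.5 mM UDP-Gal, inhibitor 0.5 mM bis-imidazolium salt in 10% ethanol. 1 h at 37 °C. Product isolated on AG1-X8 resin and counted by scintillation. % inhibition versus no-inhibitor control; blanks lacked acceptor. Mean ± SD of replicates.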

Bos taurus = species: Bos taurus; experiment: Inhibition of bovine polypeptide GalNAcT1 using AQPTPPP as substrate at 0.5 mM after 1 hr relative to control
[13] = molecular target: T7, Beta-1,4-galactosyltransferase 1 (Bos taurus, UniProt P08037); experiment: Inhibition of bovine milk beta4-GalT1 using GlcNAcbeta-Bn as substrate after 1 hr relative to control
T7 sequence (P08037 whole entry): T2 sequence (whole entry)
Method in brief: (§2)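 Dose-response series of bis-imidazolium salt in 10% ethanol, 0.5 mM GlcNAcβ-Bn acceptor, 0.5 mM UDP-Gal donor. 1 h at 37 °C. Product isolated on AG1-X8 anion-exchange resin (chloride form) with water elution, then scintillation counting. Controls lacked acceptor or inhibitor. IC50 fitted from inhibition curves. Enzyme source: bovine milk β4-GalT1 or bacterially expressed, purified human β4-GalT1.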

[14] = molecular target: Beta-1,3-galactosyltransferase 5 (Homo sapiens) (UniProt Q9Y2C3); experiment: Inhibition of human recombinant soluble His-tagged beta3-GalT5 expressed in insect cells using GlcNAcbeta-Bn as substrate after 1 hr
[15] = molecular target: T8, Beta-1,4-galactosyltransferase 1 (Homo sapiens, UniProt P15291); experiment: Inhibition of human recombinant soluble His-tagged beta4-GalT1 expressed in Escherichia coli BL21 using GlcNAcbeta-Bn as substrate after 1 hr relative to control; method in brief: as §2
T8 sequence (P15291 whole entry): T5 sequence (whole entry)

Row | inhibition [11] | inhibition [12] | Compound | also measured
1 | < 1% | < 1% | C[n+]1ccn(CCCCn2cc[n+](C)c2)c1 | –
2 | < 1% | < 1% | C[n+]1ccn(CCCCCCCCCCn2cc[n+](C)c2)c1 | –
3 | < 1% | < 1% | C[n+]1ccn(CCCCCCCCCCCCCCCn2cc[n+](C)c2)c1 | –
4 | < 1% | < 1% | C[n+]1ccn(CCCCCCCCCCCCCCn2cc[n+](C)c2)c1 | –
5 | < 1% | < 5% | C[n+]1ccn(CCCCCCCCCCCCCCCCCCn2cc[n+](C)c2)c1 | –
6 | < 1% | < 1% | C[n+]1ccn(CCCCCCCCCCCn2cc[n+](C)c2)c1 | –
7 | < 1% | < 1% | C[n+]1ccn(CCCCCCCCCCCCCn2cc[n+](C)c2)c1 | –
8 | < 1% | < 1% | C[n+]1ccn(CCCCCCCCn2cc[n+](C)c2)c1 | –
9 | < 1% | < 1% | C[n+]1ccn(CCCCCCCCCCCCCCCCn2cc[n+](C)c2)c1 | –
10 | < 1% | < 1% | C[n+]1ccn(CCCCCCCCCCCCn2cc[n+](C)c2)c1 | –
11 | < 1% | < 1% | C[n+]1ccn(CCCCCCn2cc[n+](C)c2)c1 | –

Continued, compound first:

Row | Compound | inhibition [11] | inhibition [12] | also measured
12 | C[n+]1ccn(CCCCCCCCCCCCCCCCCCCCn2cc[n+](C)c2)c1 [listing 1 of 3 here] | 40.7% and 54% | 79.2% and 84% | inhibition (Homo sapiens [1]): < 1%; inhibition [2]: inactive; inhibition [3]: < 1%; inhibition [4]: 40.7% and 54%; inhibition (Homo sapiens [5]): < 1%; inhibition [6]: < 1%; inhibition [7]: inactive; inhibition [8]: 100%; inhibition [9]: 80% and 94.4%; inhibition [10]: < 1%; inhibition (Bos taurus): 96.8% and 91%
13 | c1cn(CCCCCCCCCCCCn2ccnc2)cn1 | < 1% | < 1% | –
14 | c1cn(CCCCCCCCCCCCCCCCCCCCn2ccnc2)cn1 | < 1% | < 1% | –
15 | c1cn(CCCCCCCCCCCCCn2ccnc2)cn1 | < 1% | < 1% | –
16 | C[n+]1ccn(CCCCCCCCCCCCCCCCCCCCn2cc[n+](C)c2)c1 [listing 2 of 3 here] | – | – | IC50 [13]: 730 µM; IC50 [14]: 440 µM; IC50 [15]: 1960 µM
17 | c1cn(CCCCCCCCCCn2ccnc2)cn1 | < 1% | < 1% | –
18 | c1cn(CCCCn2ccnc2)cn1 | < 1% | < 1% | –
19 | c1cn(CCCCCCCCCCCCCCCCCCn2ccnc2)cn1 | < 1% | < 1% | –
20 | c1cn(CCCCCCCCCCCn2ccnc2)cn1 | < 1% | < 1% | –
21 | c1cn(CCCCCCCCn2ccnc2)cn1 | < 1% | < 1% | –
22 | c1cn(CCCCCCCCCCCCCCCCn2ccnc2)cn1 | < 1% | < 1% | –
23 | C[n+]1ccn(CCCCCCCCCCCCCCCCCCCCCCn2cc[n+](C)c2)c1 | 78% | 95% | inhibition (Homo sapiens [1]): < 1%; inhibition [3]: < 1%; IC50 [14]: 400 µM; inhibition [4]: 78%; inhibition (Homo sapiens [5]): < 1%; inhibition [6]: < 1%; inhibition [8]: 100%; inhibition [9]: 78%; inhibition (Bos taurus): 100%
24 | c1cn(CCCCCCn2ccnc2)cn1 | < 1% | < 1% | –
25 | c1cn(CCCCCCCCCCCCCCCn2ccnc2)cn1 | < 1% | < 1% | –
26 | C[n+]1ccn(CCCCCCCCCCCCCCCCCCCCn2cc[n+](C)c2)c1 [listing 3 of 3 here] | – | – | IC50 [14]: 420 µM
27 | c1cn(CCCCCCCCCCCCCCn2ccnc2)cn1 | < 1% | < 1% | –
